In ChEMBL document CHEMBL4359903, “1,2,4-Oxadiazole derivatives targeting EGFR and c-Met degradation in TKI resistant NSCLC” (Eur J Med Chem, 2019) one finds IC50, Activity and inhibition in vivo data, which are given here for one compound.

Structures are written as SMILES. The source made the active and inactive calls. The rule behind the calls is not given here.

What is called IC50 is the point on the concentration scale where inhibition reaches its midpoint.

Series [1] in a line: Antiproliferative activity against human CL68 cells harbouring EGFR delE746-A750/T790M mutant assessed as reduction in cell viability incubated for 48 hrs by MTT assay. In kind it is functional, cell-based. In outline:
(§1)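 Cells seeded at 5000 per well in 10% FBS and left overnight, then exposed to agent or DMSO in 5% FBS for 48 h. MTT added for 1 h, dye dissolved in DMSO, absorbance read at 570 nm. Viability given as percent of vehicle control. At least three independent experiments, means ± SD.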
(In general: Tetrazolium dyes change colour on reduction, which living cells bring about.)

The target of series [2] is Epidermal growth factor receptor (Homo sapiens) (UniProt P00533). The series is described as follows: Induction of EGFR degradation in human MDA-MB-231 cells assessed as reduction in EGFR expression incubated for 48 hrs by immunoblot analysis. In kind it is cell-based. The procedure, abridged: (§2)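 After 48 h treatment, cells were scraped and lysed in 1% SDS, 50 mM Tris-HCl pH 8.0, 10 mM EDTA with protease and phosphatase inhibitors. Lysates sonicated, protein measured by BCA, equal amounts run on SDS-PAGE and blotted to nitrocellulose. Primary antibodies (EGFR, c-Met, S473-Akt, Akt, GAPDH) used at 1:1000 overnight at 4 °C, HRP secondaries at 1:5000, ECL detection.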

The target in series [3] is Hepatocyte growth factor receptor (Homo sapiens) (UniProt P08581). The series is described as follows: Induction of c-MET degradation in human NCI-H1975 cells harbouring EGFR L858R/T790M double assessed as reduction in c-Met expression at 0.2 to 0.6 uM incubated for 48 hrs by Western blot analysis. It is filed as cell-based. In outline:
as §2
(Immunoblotting shows a protein as a band on a membrane.)

Series [4] deals with NCI-H1975. The series is described as follows: Antitumor activity against human NCI-H1975 cells harbouring EGFR L858R/T790M double mutant xenografted in athymic Nude-Foxn1nu BALB/c mouse assessed as tumor growth inhibition at 50 mg/kg, po administered once daily via gavage for 20 days in presence of gefitinib measured twice a week by caliper method relative to control. It is filed as functional. As to conditions: 480 h, read-out: TGI. In outline:
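H1975 subcutaneous xenografts in female nude mice, randomized at about 50 mm3, n = 8 per group. Four arms gavaged once daily for 20 days: vehicle, gefitinib 50 mg/kg, test agent 50 mg/kg, or both at 50 mg/kg each. Tumor volume by calipers (width² × length × 0.52), measured twice weekly.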
For orientation: A xenograft is tissue or cells of one species grown in another, often human tumour cells in immunodeficient mice.

The subject of series [5] is Epidermal growth factor receptor (Homo sapiens), P00533 [L858R,T790M]. The series is described as follows: Induction of EGFR L858R/T790M double mutant degradation in human NCI-H1975 cells assessed as change in EGFR expression at 0.2 to 0.6 uM incubated for 48 hrs by RT-PCR analysis. It is filed as cell-based. In outline:
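Total RNA extracted with TRIzol from H1975 and A549 cells treated at 0.2–0.6 µM. EGFR and c-Met mRNA assessed by RT-PCR.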

The test system of a further series is CL97. The series is described as follows: Antiproliferative activity against human CL97 cells harbouring EGFR G719A/T790M mutant assessed as reduction in cell viability incubated for 48 hrs by MTT assay. It is filed as functional, cell-based. As to conditions: CL97, 48 h. In outline:
as §1

Series [6] relates to NCI-H1975. The series is described as follows: Antitumor activity against human NCI-H1975 cells harbouring EGFR L858R/T790M double mutant xenografted in athymic Nude-Foxn1nu BALB/c mouse assessed as tumor growth inhibition at 150 mg/kg, po administered once daily via gavage for 20 days measured twice a week by caliper method relative to control. It is filed as functional. As to conditions: 480 h, read-out: TGI. The procedure, abridged:
(§3)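 Female Balb/c nude mice, 5 weeks old, injected subcutaneously in the right flank with 10^6 H1975 cells in 0.1 ml. Randomized at about 50 mm3, n = 8 per group. Gavaged once daily for 20 days with vehicle (10% DMSO/0.1% Tween 80/0.5% methylcellulose in sterile water) or 50 or 150 mg/kg. Calipers, V = width² × length × 0.52; volume and body weight twice weekly; Student's t-test.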

Series [7] concerns Epidermal growth factor receptor (Homo sapiens), P00533 [L858R,T790M]. Nature of the series: Induction of EGFR L858R/T790M double mutant degradation in human NCI-H1975 cells assessed as reduction in Akt phosphorylation at 0.2 to 0.6 uM incubated for 48 hrs by Western blot analysis. In kind it is cell-based. The procedure, abridged: as §2
The test system of series [8] is NCI-H1975. Nature of the series: Antiproliferative activity against human NCI-H1975 cells harbouring EGFR L858R/T790M double mutant assessed as reduction in cell viability incubated for 48 hrs by MTT assay. As to conditions: NCI-H1975, 48 h. In kind it is functional, cell-based. In outline: as §1
For the next series, the system named is PC-9. The series is described as follows: Antiproliferative activity against human PC9 cells harbouring EGFR delE746-A750 mutant assessed as reduction in cell viability incubated for 72 hrs by MTT assay. In kind it is functional, cell-based. As to conditions: PC-9, 72 h.
Series [9] in a line: Toxicity in athymic Nude-Foxn1nu BALB/c mouse xenografted with human NCI-H1975 cells harbouring EGFR L858R/T790M double mutant assessed as body weight loss at 50 to 150 mg/kg, po administered once daily via gavage for 20 days measured twice a week. As to conditions: in vivo, 480 h. In kind it is organism-based. In outline:
as §3

Series [10] addresses Epidermal growth factor receptor (Homo sapiens) (UniProt P00533). Nature of the series: Inhibition of EGFR in wild type human A549 cells assessed as reduction in Akt phosphorylation at 0.2 to 0.6 uM incubated for 48 hrs by Western blot analysis. It is filed as cell-based. The procedure, abridged:
as §2

In the next series the test system is A549. The series is described as follows: Antiproliferative activity against wild type human A549 cells assessed as reduction in cell viability incubated for 72 hrs by MTT assay. In kind it is functional, cell-based. As to conditions: A549, 72 h.
Series [11] relates to Epidermal growth factor receptor (Homo sapiens), P00533 [G719A,T790M]. The series is described as follows: Induction of EGFR G719A/T790M mutant degradation in human CL97 cells assessed as reduction in EGFR expression at 0.2 to 0.6 uM incubated for 48 hrs by Western blot analysis. In kind it is cell-based. The procedure, abridged: as §2
In series [12] the target is Hepatocyte growth factor receptor (Homo sapiens) (UniProt P08581). The series is described as follows: Induction of c-MET degradation in human CL68 cells harbouring EGFR delE746-A750/T790M assessed as reduction in c-Met expression at 0.2 to 0.6 uM incubated for 48 hrs by Western blot analysis. In kind it is cell-based. In outline: as §2
In the next series the test system is MDA-MB-231. Nature of the series: Antiproliferative activity against human MDA-MB-231 cells assessed as reduction in cell viability incubated for 72 hrs by MTT assay. In kind it is functional, cell-based. As to conditions: MDA-MB-231, 72 h. The procedure, abridged:
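MTT viability assay after 72 h of drug exposure. Cells seeded at 5000 per well in 10% FBS and left overnight, then treated in 5% FBS. MTT added for 1 h, dye dissolved in DMSO, absorbance read at 570 nm. Viability given relative to vehicle-treated cells.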

In series [13] the test system is NCI-H1975. Nature of the series: Antitumor activity against human NCI-H1975 cells harbouring EGFR L858R/T790M double mutant xenografted in athymic Nude-Foxn1nu BALB/c mouse assessed as reduction in c-Met expression in tumor lysates administered once daily via oral gavage for 20 days measured on day 20 by Western blot analysis. It is filed as functional. As to conditions: Neoplasm, Lysate. The procedure, abridged:
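H1975 xenografts in nude mice gavaged daily for 20 days with vehicle, 50 or 150 mg/kg. At study end mice were killed by CO2, and tumor lysates from four representative tumors per group were immunoblotted for EGFR and c-Met. Band intensities quantified by densitometry.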

In series [14] the target is Hepatocyte growth factor receptor (Homo sapiens) (UniProt P08581). The series is described as follows: Induction of c-MET degradation in human MDA-MB-231 cells assessed as reduction in c-Met expression incubated for 48 hrs by immunoblot analysis. It is filed as cell-based. The procedure, abridged:
as §2

In series [15] the test system is Epidermal growth factor receptor (Homo sapiens), P00533 [UNDEFINED MUTATION]. The series is described as follows: Induction of EGFR E746-A750 deletion mutant degradation in human PC9 cells assessed as reduction in EGFR expression at 0.2 to 0.6 uM incubated for 48 hrs by Western blot analysis. In kind it is cell-based. The procedure, abridged: as §2

Sequence of Hepatocyte growth factor receptor (Homo sapiens) (P08581 whole entry): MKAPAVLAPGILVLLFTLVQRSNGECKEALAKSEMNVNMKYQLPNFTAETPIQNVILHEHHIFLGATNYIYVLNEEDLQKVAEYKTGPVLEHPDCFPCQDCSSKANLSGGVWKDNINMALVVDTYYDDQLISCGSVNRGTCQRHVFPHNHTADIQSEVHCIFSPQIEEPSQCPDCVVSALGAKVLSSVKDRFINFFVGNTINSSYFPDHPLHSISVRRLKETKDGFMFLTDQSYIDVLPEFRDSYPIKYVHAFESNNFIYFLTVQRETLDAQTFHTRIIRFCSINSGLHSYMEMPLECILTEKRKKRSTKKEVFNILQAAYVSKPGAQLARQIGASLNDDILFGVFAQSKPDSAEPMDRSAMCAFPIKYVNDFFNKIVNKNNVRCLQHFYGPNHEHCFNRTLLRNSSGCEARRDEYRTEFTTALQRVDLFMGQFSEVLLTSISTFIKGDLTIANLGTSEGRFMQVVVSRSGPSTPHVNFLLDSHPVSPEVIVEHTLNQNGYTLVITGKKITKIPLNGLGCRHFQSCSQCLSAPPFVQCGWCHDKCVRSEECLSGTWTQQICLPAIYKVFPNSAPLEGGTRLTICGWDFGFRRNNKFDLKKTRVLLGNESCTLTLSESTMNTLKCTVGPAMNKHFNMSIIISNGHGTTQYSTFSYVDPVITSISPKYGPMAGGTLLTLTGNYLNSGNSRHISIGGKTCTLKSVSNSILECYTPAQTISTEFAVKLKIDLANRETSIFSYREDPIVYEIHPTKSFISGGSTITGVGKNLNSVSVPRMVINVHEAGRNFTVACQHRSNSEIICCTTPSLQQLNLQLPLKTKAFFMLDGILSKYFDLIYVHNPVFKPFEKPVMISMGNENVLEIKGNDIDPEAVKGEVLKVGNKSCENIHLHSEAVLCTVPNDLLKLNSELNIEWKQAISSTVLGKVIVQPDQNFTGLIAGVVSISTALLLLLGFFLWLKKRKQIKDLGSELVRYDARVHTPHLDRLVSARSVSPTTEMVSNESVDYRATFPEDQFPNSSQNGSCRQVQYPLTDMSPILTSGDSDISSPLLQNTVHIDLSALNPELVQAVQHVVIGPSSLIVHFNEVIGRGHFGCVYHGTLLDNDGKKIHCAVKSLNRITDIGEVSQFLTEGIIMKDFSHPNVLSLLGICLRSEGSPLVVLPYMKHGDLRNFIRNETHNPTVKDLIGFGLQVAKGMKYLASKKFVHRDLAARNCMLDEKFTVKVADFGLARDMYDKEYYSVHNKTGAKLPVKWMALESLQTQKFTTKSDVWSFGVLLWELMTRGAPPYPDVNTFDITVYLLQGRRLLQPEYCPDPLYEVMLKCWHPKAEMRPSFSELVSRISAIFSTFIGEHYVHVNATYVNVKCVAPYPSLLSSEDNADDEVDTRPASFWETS

As for `O=C(Nc1cccc(-c2nc(-c3ccc(NC(=O)c4cccnc4)cc3Cl)no2)c1)Nc1ccc(NC(=O)C2CC2)c(C(F)(F)F)c1`, the IC50 in [1] stood at 0.5 µM; with CL97, 0.6 µM; in the series with NCI-H1975 [8], 0.3 µM; with PC-9 it was 0.5 µM; in the series with A549, 0.2 µM; in the series on MDA-MB-231, 0.2 µM. The result in series [2], in [3], in [7], in series [10], in series [11] and in series [12] was Active. The outcome in series [14] and in series [15] was Active. For the same compound, the inhibition in vivo at 50 mg/kg in the series on NCI-H1975 [4] came out at 72%. For the same compound, in [5], the outcome was inactive. Further, the inhibition in vivo at 150 mg/kg in the series on NCI-H1975 [6] came to 60%. In addition, the Activity result is “Non-Toxic” in [9] and “Dose-dependent effect” in the series on NCI-H1975 [13].
